Measurements published in ChEMBL document CHEMBL3272090, “A new type of anticonvulsant: 1-aryl-3-oxotetrahydroisoquinolines” (J Med Chem, 1977).
Calls of active or inactive are those of the source.

Legend:
Mus musculus [1] = experiment: Anticonvulsant activity in po dosed mouse assessed as protection against maximal electroshock-induced seizures pretreated for 3 hrs; assay type: functional
Method in brief: (§1)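 Mice given compound perorally as a Tween suspension 3 h before maximal electroshock seizure testing (Swinyard method). Median effective dose with 95% confidence limits by Litchfield–Wilcoxon; doses up to 300 mg/kg examined.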

Mus musculus [2] = experiment: Anticonvulsant activity in mouse assessed as protection against pentylenetetrazole-induced convulsion at 300 mg/kg, po pretreated for 3 hrs; assay type: functional, organism-based; design: dose 300 mg/kg
Method in brief: (§2)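 Peroral dosing in mice as Tween suspension, 3 h before pentylenetetrazole threshold test (Orloff method). Activity taken as a rise in threshold PTZ dose of at least 50% versus saline-pretreated controls.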

Mus musculus [3] = experiment: Neurotoxicity in po dosed mouse by rotarod test; assay type: toxicity, organism-based; conditions: in vivo
Method in brief: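 Mice dosed perorally with Tween suspension 3 h before rotarod testing for neurotoxicity. Median effective dose with 95% confidence limits by Litchfield–Wilcoxon method.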

[4] = Protective index, ratio of ED50 for neurotoxicity in po dosed mouse by rotarod test to ED50 for anticonvulsant activity in po dosed mouse assessed as protection against maximal electroshock-induced seizures; assay type: toxicity, organism-based; conditions: in vivo, read-out: Ratio ED50
Method in brief: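 Index calculated as rotarod ED50 divided by MES ED50, both from mice dosed perorally in Tween suspension 3 h before testing.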

[5] = Acute toxicity in po dosed mouse assessed as mortality after 24 hrs; assay type: organism-based; conditions: in vivo
Mus musculus [6] = experiment: Anticonvulsant activity in mouse assessed as protection against maximal electroshock-induced seizures at 300 mg/kg, po pretreated for 3 hrs; assay type: functional, organism-based; design: dose 300 mg/kg; method in brief: as §1
Mus musculus [7] = experiment: Anticonvulsant activity in po dosed mouse assessed as protection against pentylenetetrazole-induced convulsion pretreated for 3 hrs; assay type: functional; method in brief: as §2

SMILES	ED50 (Mus musculus [1]) [mg/kg]	Activity (Mus musculus [2])	ED50 (Mus musculus [3]) [mg/kg]	selectivity ratio [4]	LD50 at 24 h [5] [mg/kg]	Activity (Mus musculus [6])	ED50 (Mus musculus [7]) [mg/kg]
O=C1Cc2ccccc2C(c2ccc(NC(=O)NCc3ccccc3)cc2)N1 (configuration not stated)	275	inactive	> 2000	> 7	> 2000		
CCCCN(CCCC)CC(=O)Nc1ccc(C2NC(=O)C(C)(C)c3ccccc32)cc1 (configuration not stated)	62	inactive	600	10	> 2000		
CCCNCC(=O)Nc1ccc(C2NC(=O)C(C(C)C)c3ccccc32)cc1 (configuration not stated)	19.6	inactive	50	2.5	600		
O=C1Cc2ccccc2C(c2ccccc2)N1 (configuration not stated)	105	inactive	730	7	1060		
O=C(CCCN1CCCC1)Nc1ccc(C2NC(=O)Cc3ccccc32)cc1 (configuration not stated)	215	inactive	> 2000	> 9	> 2000		
CC1(C)C(=O)NC(c2ccc(NC(=O)CN)cc2)c2ccccc21 (configuration not stated)	32.5	inactive	420	13	> 1000		
CCNCC(=O)Nc1ccc(C2NC(=O)C(C)(C)c3ccccc32)cc1 (configuration not stated)			760		> 2000	inactive	
CC(C)NCC(=O)Nc1ccc(C2NC(=O)Cc3ccccc32)cc1 (configuration not stated)			270	26	> 1000		
O=C(CN1CCOCC1)Nc1ccc(C2NC(=O)Cc3ccccc32)cc1 (configuration not stated)	55	inactive	> 1600	> 29	> 1600		
CCCNCC(=O)Nc1ccccc1C1NC(=O)Cc2ccccc21 (configuration not stated)	180		> 2000	> 11	> 2000		300
O=C(CN1CCCCC1)Nc1ccc(C2NC(=O)Cc3ccccc32)cc1 (configuration not stated)			> 2000		> 2000	inactive	300
Cl.Nc1ccc(C2NC(=O)Cc3ccccc32)cc1 (configuration not stated)	19		95	5	795		50
O=C1NC(=O)C(c2ccccc2)(c2ccccc2)N1 [PHENYTOIN]	5.2		79.5	15	> 1000		26
CNCC(=O)Nc1ccc(C2NC(=O)Cc3ccccc32)cc1 (configuration not stated)			270	12	600		
CC(C)C1C(=O)NC(c2ccc(NC(=O)CCCN3CCCC3)cc2)c2ccccc21 (configuration not stated)		inactive	86		> 1000	inactive	
Cc1ccc2c(c1)C(c1ccc(N)cc1)NC(=O)C2(C)C (configuration not stated)	70		1030	15	> 1600		300

SMILES	ED50 (Mus musculus [1]) [mg/kg]	Activity (Mus musculus [2])	ED50 (Mus musculus [3]) [mg/kg]	selectivity ratio [4]	LD50 at 24 h [5] [mg/kg]	Activity (Mus musculus [6])	ED50 (Mus musculus [7]) [mg/kg]
CC(C)C1C(=O)NC(c2ccc(N)cc2)c2ccccc21 (configuration not stated)	20		358	18	> 1600		20
CCCNCC(=O)Nc1ccc(C2NC(=O)C(C)c3ccccc32)cc1 (configuration not stated)			340	15	> 1600		100
CC1(C)C(=O)NC(c2ccccc2N)c2ccccc21 (configuration not stated)	110		> 1000	> 9	> 1000		
CC1(C)C(=O)NC(c2ccc(NC(=O)CN3CCCCC3)cc2)c2ccccc21 (configuration not stated)	62	inactive	> 2000	> 36	> 2000		
CNCC(=O)Nc1ccc(C2NC(=O)C(C)(C)c3ccccc32)cc1 (configuration not stated)		inactive	600	24	> 2000		
CC1C(=O)NC(c2ccc(N)cc2)c2ccccc21 (configuration not stated)	26		250	10	> 2000		100
Nc1ccc(Cl)c(C2NC(=O)Cc3ccccc32)c1Cl (configuration not stated)		inactive	> 1000		> 1000	inactive	
Nc1ccccc1C1NC(=O)Cc2ccccc21 (configuration not stated)	140	inactive	940	7	> 2000		
CCCCNCC(=O)Nc1ccc(C2NC(=O)C(C)(C)c3ccccc32)cc1 (configuration not stated)	23.5	inactive	335	14	> 2000		
CC(C)NCC(=O)Nc1ccc(C2NC(=O)C(C)(C)c3ccccc32)cc1 (configuration not stated)			1600	59	> 2000		100
CCCNCC(=O)Nc1ccc(C2NC(=O)Cc3ccccc32)cc1 (configuration not stated)	20.6		490	24	2000		
CC1(C)C(=O)NC(c2ccc(N)cc2)c2ccccc21 (configuration not stated)	20		240	12	> 1600		100
CCCNCC(=O)Nc1ccc(C2NC(=O)C(C)(C)c3ccccc32)cc1 (configuration not stated)			435	14	> 1600		
CCNCC(=O)Nc1ccc(C2NC(=O)Cc3ccccc32)cc1 (configuration not stated)			520	51	> 1600		
CCN(CC)CC(=O)Nc1ccc(C2NC(=O)C(C)(C)c3ccccc32)cc1 (configuration not stated)	90	inactive	1300	15	1600		
CC1(C)C(=O)NC(c2ccc(NC(=O)CN3CCOCC3)cc2)c2ccccc21 (configuration not stated)	78		> 1600	> 20	2000		300
